Drawing on ChEMBL document CHEMBL1926595, “Design and synthesis of 4,6-substituted-(diaphenylamino)quinazolines as potent EGFR inhibitors with antitumor activity” (Bioorg Med Chem, 2012), this text covers IC50 and Activity for 19 molecules.

Experiment [1] is described as follows: Antiproliferative activity against human A16-F10 cells after 48 hrs by MTT assay. It is filed as functional, cell-based. Particulars: A16-F10, 48 h. An outline of the steps: (§1)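 Cells were seeded at 7 × 10³ per well and, after 24 h, exposed while growing exponentially to a range of concentrations for 48 h. MTT (5 mg/mL stock in PBS) was added for 6 h, followed by 10% SDS in 0.01 N HCl for a further 4 h at 37 °C, then absorbance read at 570 nm. Survival was taken as % of untreated cells. IC50 came from 6-well replicates in at least two independent experiments.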
For orientation: Formazan colour is commonly taken as a measure of viable cells.

The test system of experiment [2] is HepG2. Kind of experiment: Antiproliferative activity against human HepG2 cells after 48 hrs by MTT assay. Type of experiment: functional, cell-based. The note with it: HepG2, 48 h. An outline of the steps:
as §1

The target in experiment [3] is Epidermal growth factor receptor (Homo sapiens, UniProt P00533). Nature of the experiment: Inhibition of EGFR expressed in baculovirus infected Sf9 cells assessed as inhibition of autophosphorylation preincubated for 10 mins measured after 1 hr by DELFIA/Time-Resolved Fluorometry.
Epidermal growth factor receptor, sequence (P00533 whole entry): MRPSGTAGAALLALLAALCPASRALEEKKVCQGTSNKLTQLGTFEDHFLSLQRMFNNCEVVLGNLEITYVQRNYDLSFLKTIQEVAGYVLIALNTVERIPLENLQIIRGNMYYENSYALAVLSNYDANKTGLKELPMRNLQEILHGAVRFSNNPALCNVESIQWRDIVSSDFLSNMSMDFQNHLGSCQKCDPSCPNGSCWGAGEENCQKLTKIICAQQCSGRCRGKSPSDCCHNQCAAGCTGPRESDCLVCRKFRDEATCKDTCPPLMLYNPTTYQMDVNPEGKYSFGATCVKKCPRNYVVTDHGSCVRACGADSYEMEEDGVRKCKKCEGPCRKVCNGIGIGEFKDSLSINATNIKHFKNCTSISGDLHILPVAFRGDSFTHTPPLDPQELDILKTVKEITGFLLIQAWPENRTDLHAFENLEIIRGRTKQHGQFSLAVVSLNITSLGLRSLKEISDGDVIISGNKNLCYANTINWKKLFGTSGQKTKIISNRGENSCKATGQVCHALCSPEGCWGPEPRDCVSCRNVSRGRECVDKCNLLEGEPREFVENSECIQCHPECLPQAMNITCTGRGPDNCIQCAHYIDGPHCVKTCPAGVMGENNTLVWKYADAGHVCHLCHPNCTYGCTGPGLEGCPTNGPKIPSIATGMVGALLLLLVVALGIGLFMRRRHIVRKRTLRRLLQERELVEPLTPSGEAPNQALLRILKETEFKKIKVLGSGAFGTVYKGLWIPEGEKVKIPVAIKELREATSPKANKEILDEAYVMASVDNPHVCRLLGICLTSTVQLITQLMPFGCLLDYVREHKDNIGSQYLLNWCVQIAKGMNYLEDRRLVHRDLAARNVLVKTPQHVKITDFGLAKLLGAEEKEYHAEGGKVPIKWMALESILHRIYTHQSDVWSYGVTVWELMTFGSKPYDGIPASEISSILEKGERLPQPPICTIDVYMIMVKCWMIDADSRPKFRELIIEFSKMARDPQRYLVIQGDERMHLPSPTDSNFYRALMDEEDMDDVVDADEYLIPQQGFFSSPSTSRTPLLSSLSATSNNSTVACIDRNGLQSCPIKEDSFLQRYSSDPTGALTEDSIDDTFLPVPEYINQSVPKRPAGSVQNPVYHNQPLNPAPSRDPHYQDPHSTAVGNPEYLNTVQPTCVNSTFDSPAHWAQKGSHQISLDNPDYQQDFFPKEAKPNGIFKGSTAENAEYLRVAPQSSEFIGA
Experiment [4] concerns HepG2. Nature of the experiment: Induction of apoptosis in human HepG2 cells assessed as apoptotic cells at 2 uM after 3 days using annexin-V/PI double staining by flow cytometry (reference value: 0.98%). It is filed as functional.
The subject of experiment [5] is HepG2. Nature of the experiment: Induction of apoptosis in human HepG2 cells after 3 days using annexin-V/PI double staining by flow cytometry. Type of experiment: functional, cell-based. In general terms: Flow cytometry measures light scatter and fluorescence of single cells or particles in a stream.
The subject of experiment [6] is HepG2. Nature of the experiment: Induction of apoptosis in human HepG2 cells assessed as apoptotic cells at 1 uM after 3 days using annexin-V/PI double staining by flow cytometry (reference value: 0.98%). Type of experiment: functional.

In the case of `C#Cc1cccc(Nc2ncnc3cc(OCCOC)c(OCCOC)cc23)c1` [ERLOTINIB], half-maximal inhibition in experiment [1] (IC50) was put at 0.02 µM.

For the molecule `Fc1ccc(CNc2ccc3ncnc(Nc4cccc(Br)c4)c3c2)cc1`, the IC50 in experiment [2] came to 1.77 µM; in experiment [1] it was 2.09 µM.

Turning to `Clc1cccc(Nc2ncnc3ccc(NCc4ccccc4Cl)cc23)c1`, the 50% inhibitory concentration (IC50) in experiment [2] was found to be 5.33 µM; in experiment [1] it was 7.12 µM.

Turning to `Clc1ccc(CNc2ccc3ncnc(Nc4cccc(Cl)c4)c3c2)cc1`, the IC50 in experiment [2] is 1.78 µM; in experiment [3], 4.41 µM; in experiment [1], 2.67 µM.

`Clc1cccc(Nc2ncnc3ccc(NCc4ccccc4Br)cc23)c1`: the IC50 worked out at 4.17 µM in experiment [2] and 5.83 µM in experiment [1].

Consider `Oc1ccccc1CNc1ccc2ncnc(Nc3cccc(Br)c3)c2c1`, for which the IC50 in experiment [2] turned out to be 1.26 µM; in experiment [3] it was 3.22 µM; in experiment [1], 1.87 µM.

As to `Clc1ccc(CNc2ccc3ncnc(Nc4cccc(Br)c4)c3c2)cc1`, the IC50 worked out at 0.92 µM in experiment [2], 1.64 µM in experiment [3] and 1.82 µM in experiment [1].

As for `COc1ccccc1CNc1ccc2ncnc(Nc3cccc(Br)c3)c2c1`, the IC50 in experiment [2] was 8.82 µM; in experiment [3] it was 11.2 µM; in experiment [1], 12.5 µM.

In the case of `Oc1ccc(CNc2ccc3ncnc(Nc4cccc(Cl)c4)c3c2)cc1`, the figures for the IC50 in experiment [2], in experiment [3] and in experiment [1] were 1.52 µM, 1.87 µM and 1.58 µM, respectively.

As to `COc1ccc(CNc2ccc3ncnc(Nc4cccc(Br)c4)c3c2)cc1`, the half-maximal inhibitory concentration (IC50) in experiment [2] came to 5.43 µM; in experiment [1], 10.4 µM.

`Clc1cccc(Nc2ncnc3ccc(NCc4ccc(Br)cc4)cc23)c1`: the IC50 in experiment [2] came out at 3.81 µM; in experiment [3], 5.67 µM; in experiment [1], 4.01 µM.

On to `Fc1ccc(CNc2ccc3ncnc(Nc4cccc(Cl)c4)c3c2)cc1`, for which the IC50 in experiment [2] was 2.69 µM; in experiment [1] it was 2.95 µM.

Turning to `COc1ccccc1CNc1ccc2ncnc(Nc3cccc(Cl)c3)c2c1`, the IC50 in experiment [2] worked out at 9.85 µM; in experiment [3], 13.9 µM; in experiment [1], 14.8 µM.

Regarding `COc1ccc(CNc2ccc3ncnc(Nc4cccc(Cl)c4)c3c2)cc1`, the IC50 is 5.26 µM in experiment [2] and 8.43 µM in experiment [1].

Take `Oc1ccccc1CNc1ccc2ncnc(Nc3cccc(Cl)c3)c2c1`: the IC50 in experiment [2] turned out to be 2.08 µM; in experiment [3], 3.54 µM; in experiment [1], 3.18 µM.

As to `Brc1cccc(Nc2ncnc3ccc(NCc4ccccc4Br)cc23)c1`, the values for the IC50 in experiment [2] and in experiment [1] were 2.76 µM and 4.38 µM, respectively.

With `Oc1ccc(CNc2ccc3ncnc(Nc4cccc(Br)c4)c3c2)cc1`, the Activity in experiment [4] is 54.2%; in experiment [5] it was “Dose-dependent effect”; in experiment [6], 20.8%. The IC50 worked out at 0.28 µM in experiment [2] and 0.59 µM in experiment [1].

As for `Brc1ccc(CNc2ccc3ncnc(Nc4cccc(Br)c4)c3c2)cc1`, the IC50 was 1.41 µM in experiment [2], 3.13 µM in experiment [3] and 2.21 µM in experiment [1].

As to `Clc1ccccc1CNc1ccc2ncnc(Nc3cccc(Br)c3)c2c1`, the IC50 in experiment [2] amounted to 1.82 µM; in experiment [1], 3.74 µM.

Broadly, the IC50 is the concentration needed to halve the response being measured.
